# Test results reported in ChEMBL document CHEMBL1154198, “Chemical genetics of Plasmodium falciparum” (Nature, 2010).
# Experiments:
# Plasmodium falciparum [1] = test: ST_JUDE: Plasmodium falciparum 3D7 EC50 (uM) as measured by SYBR green dye; assay type: functional, organism-based
# Plasmodium falciparum [2] = test: ST_JUDE: Plasmodium falciparum K1 EC50 (uM) as measured by SYBR green dye; assay type: functional, organism-based
# Plasmodium falciparum [3] = test: ST_JUDE: Cytotoxicity against Plasmodium falciparum 3D7; assay type: functional, organism-based
# How it was run: (§1)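 Asexual P. falciparum grown in human erythrocytes, exposed to compounds for 72 h, and growth read as the DNA quantity in treated versus control cultures. Dose-response run at 12 concentrations from 10 μM to 5 nM.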
# Plasmodium falciparum [4] = test: ST_JUDE: Cytotoxicity against Plasmodium falciparum K1; assay type: functional, organism-based; how it was run: as §1
# Plasmodium falciparum [5] = test: ST_JUDE: Cytotoxicity against Plasmodium falciparum V1/S; assay type: functional, organism-based
# Toxoplasma gondii = test: ST_JUDE: Growth inhibition of to Toxoplasma gondii, in human U-2OS cells, as measured by luciferase.; assay type: functional, organism-based; conditions: RH, U2OS
# How it was run: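 T. gondii parasites engineered to express luciferase; drug sensitivity read by luminescence.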
# Trypanosoma brucei = test: ST_JUDE: Cytotoxicity using luciferase to measure ATP as an indicator of the viability of Trypanosoma brucei; assay type: functional, organism-based
# Leishmania major = test: ST_JUDE: Cytotoxicity using Alamar Blue to measure viability of Leishmania major; assay type: functional, organism-based
# How it was run: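 L. major promastigotes; drug susceptibility read with Alamar Blue.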
# [6] = ST_JUDE: Cytotoxicity using luciferase to measure ATP as an indicator of the viability of human foreskin fibroblast cells (BJ); assay type: toxicity, cell-based
# [7] = ST_JUDE: Cytotoxicity using luciferase to measure ATP as an indicator of the viability of human epithelial hepatocellular carcinoma cells (HepG2); assay type: toxicity, cell-based
# [8] = ST_JUDE: Cytotoxicity using luciferase to measure ATP as an indicator of the viability of human epithelial embryonic kidney cells (HEK293); assay type: toxicity, cell-based
# [9] = ST_JUDE: Cytotoxicity using luciferase to measure ATP as an indicator of the viability of human Burkitt''s lymphoma lymphoblast cells (Raji); assay type: toxicity, cell-based
# Plasmodium falciparum [10] = test: ST_JUDE: Cytotoxicity against Plasmodium falciparum Dd2; assay type: functional, organism-based
# Plasmodium falciparum [11] = test: ST_JUDE: Cytotoxicity against Plasmodium falciparum W2; assay type: functional, organism-based
# Plasmodium falciparum [12] = test: ST_JUDE: Cytotoxicity against Plasmodium falciparum SB-A6; assay type: functional, organism-based
# Plasmodium falciparum [13] = test: ST_JUDE: Cytotoxicity against Plasmodium falciparum D10 transfected with yeast DHOD; assay type: functional, organism-based
SMILES,EC50 (Plasmodium falciparum [1]) [µM],EC50 (Plasmodium falciparum [2]) [µM],EC50 (Plasmodium falciparum [3]) [µM],EC50 (Plasmodium falciparum [4]) [µM],EC50 (Plasmodium falciparum [5]) [µM],EC50 (Toxoplasma gondii) [µM],EC50 (Trypanosoma brucei) [µM],EC50 (Leishmania major) [µM],EC50 [6] [µM],EC50 [7] [µM],EC50 [8] [µM],EC50 [9] [µM],EC50 (Plasmodium falciparum [10]) [µM],EC50 (Plasmodium falciparum [11]) [µM],EC50 (Plasmodium falciparum [12]) [µM],EC50 (Plasmodium falciparum [13]) [µM]
COc1ccccc1/N=C1\C=C(NS(=O)(=O)c2ccc(C(C)C)cc2)c2ccccc2C1=O,0.598,0.132,0.45,0.289,0.28,> 18.9,1.79,> 14.8,> 34.5,> 34.5,> 34.5,> 34.5,0.627,> 8.87,0.19,0.343
Nc1ccc(-c2nc3cc(-c4ccc5[nH]c(-c6ccc(N)cc6)nc5c4)ccc3[nH]2)cc1,0.264,0.174,0.221,0.201,0.153,> 21,2.52,> 16.4,> 38.3,8.94,> 38.3,> 38.3,0.165,0.0779,0.108,0.12
Cc1cc(C)nc(/N=C(\N)Nc2ccccc2O)n1,0.594,0.497,1.43,0.56,0.979,> 18.7,> 32.8,> 14.6,> 34.2,> 34.2,> 34.2,> 34.2,0.908,5.71,2.18,2.88
CCOc1ccc2nc3cc(N)ccc3c(N)c2c1,1.12,0.582,1.94,1.73,2,> 17.9,7.47,> 14,17.9,> 32.6,> 32.6,> 32.6,0.294,0.758,2.38,2.39
Clc1ccc(Nc2nc(NCc3ccco3)c3ccccc3n2)cc1,0.797,1.71,1.26,1.83,> 11.9,> 25.4,9.21,0.0006,> 46.4,24,31.2,> 46.4,0.818,> 11.9,0.388,1.15
CCN(CC)CCN1C(=O)c2ccccc2NC1c1ccc(Cl)cc1 (stereo not drawn),0.578,0.526,2.18,1.67,1.14,> 23.5,> 41.1,> 18.4,> 42.9,> 42.9,> 42.9,> 42.9,1.12,1.95,2,1.87
CCCCCCCCCC[n+]1ccccc1,1.31,1.53,2.29,3.6,9.36,> 26.8,> 46.9,> 20.9,> 48.9,> 48.9,> 48.9,9.31,1.15,0.899,2.88,3.93
CCOc1ccc(NC(=O)C2c3ccccc3C(=O)N(CC(C)C)C2c2cccs2)cc1 (stereo not drawn),0.133,0.147,0.258,0.294,0.503,> 23.5,6.89,> 18.3,> 42.8,> 42.8,> 42.8,> 42.8,0.362,0.134,0.353,0.368
Cc1ccc2c(c1)S/C(=C\c1sc3ccccc3[n+]1C)N2CCO,0.367,0.14,0.548,0.567,0.577,> 13,11,0.112,> 23.7,> 23.7,> 23.7,3.09,0.426,0.495,0.603,0.438
CCOC(=O)c1cnc2c(OC)cccc2c1Nc1ccc(OC)c(OC)c1,0.858,0.804,0.476,0.651,0.865,> 24.7,> 43.2,> 19.3,> 45.1,> 45.1,> 45.1,> 45.1,0.676,2.7,> 11.6,> 11.6
C=CCn1c(=N)n(CC(O)c2ccc(Cl)c(Cl)c2)c2ccccc21 (stereo not drawn),0.334,0.181,1.08,0.603,0.788,> 24.5,8.34,> 19.1,> 44.7,16.4,39.2,26.4,0.434,0.512,2.53,2.63
CC(C)(C)C(=O)N1CCN(c2ccc([N+](=O)[O-])c(NC3CC3)c2)CC1,0.67,0.641,1.24,1.07,1.15,> 23.8,21.3,> 18.6,> 43.4,> 43.4,> 43.4,> 43.4,1.05,0.48,1.24,1.36
CCOC(=O)C1(Cc2cccc(F)c2)CCN(Cc2ccccc2O)CC1,0.347,0.284,1.2,0.402,1.27,> 28.8,25.3,> 22.5,> 52.6,> 52.6,> 52.6,> 52.6,0.679,1.01,1.2,1.42
